Here are results for eleven molecules from paper PMC7104417 (ACS chemical neuroscience, 2020).

For data set [1], the target named is T1, human M1R (Homo sapiens, UniProt P11229).
T1 sequence (P11229 1-460): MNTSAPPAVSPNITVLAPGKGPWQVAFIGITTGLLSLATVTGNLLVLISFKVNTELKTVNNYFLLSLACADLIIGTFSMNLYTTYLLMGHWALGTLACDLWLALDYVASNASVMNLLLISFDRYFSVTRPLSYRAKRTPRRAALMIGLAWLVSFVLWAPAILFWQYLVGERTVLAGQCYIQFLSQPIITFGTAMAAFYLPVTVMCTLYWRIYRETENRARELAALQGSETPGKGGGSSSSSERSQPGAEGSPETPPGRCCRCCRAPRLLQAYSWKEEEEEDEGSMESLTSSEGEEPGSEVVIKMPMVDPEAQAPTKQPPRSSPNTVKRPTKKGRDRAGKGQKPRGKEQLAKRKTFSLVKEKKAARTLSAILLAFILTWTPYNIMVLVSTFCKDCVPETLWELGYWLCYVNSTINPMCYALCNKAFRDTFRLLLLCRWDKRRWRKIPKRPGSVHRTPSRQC
The settings on record: cited from earlier work.

Data set [2] addresses T1, human M1R. It counts as binding. The note with it: for Displacement of radioligand at M1Rs at highest concentration: 100 μM.
The conditions of data set [3]: cited from earlier work.
The target in another data set is T2, human M1Rs (Homo sapiens, UniProt P11229).
T2 sequence (P11229 1-460): T1 sequence (P11229 1-460)
In words: M1R phosphoinositide hydrolysis. Format: cell-based.

For data set [4], the target named is T3, human M2R (Homo sapiens, UniProt P08172).
T3 sequence (P08172 1-466): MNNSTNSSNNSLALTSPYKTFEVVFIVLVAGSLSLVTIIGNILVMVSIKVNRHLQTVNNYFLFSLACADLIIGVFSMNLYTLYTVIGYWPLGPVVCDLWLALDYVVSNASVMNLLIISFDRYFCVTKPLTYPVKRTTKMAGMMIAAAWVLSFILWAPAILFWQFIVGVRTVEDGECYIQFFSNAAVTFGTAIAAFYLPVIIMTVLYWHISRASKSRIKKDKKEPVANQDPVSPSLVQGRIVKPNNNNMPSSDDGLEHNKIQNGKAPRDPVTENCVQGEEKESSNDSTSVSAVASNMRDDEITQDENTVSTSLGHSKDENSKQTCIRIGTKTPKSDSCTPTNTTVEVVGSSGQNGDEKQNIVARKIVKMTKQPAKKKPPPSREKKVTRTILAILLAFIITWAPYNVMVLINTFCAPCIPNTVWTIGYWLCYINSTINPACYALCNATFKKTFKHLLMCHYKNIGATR
Nature of the data set: M2R β-arrestin recruitment. Format: cell-based. On the technique in general: Activated receptors often draw arrestin, which recruitment assays turn into a signal.

The target of data set [5] is T3, human M2R. In words: M2R cAMP signaling. It counts as cell-based.
Data set [6] deals with T3, human M2R. In words: [3H]scopolamine radioligand competition binding at M2R. The settings on record: for Displacement of radioligand at M2Rs at highest concentration: 100 μM; for Displacement of radioligand at M2Rs at highest concentration / Ki: full dose-response competition binding; for Ki: read-out: Ki at M2Rs.
Data set [7] relates to human M1Rs, M2Rs, M3Rs, M4Rs, and M5Rs. Nature of the data set: Initial [3H]scopolamine displacement screen at each of the five MR subtypes. Format: binding. The note with it: screened at 1 and 10 μM. In a few lines:
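HEK293 cells (passage <20), lipid-transfected with human M1–M5 receptor cDNA; membranes harvested ~48 h later and stored at -80 °C. […] Filtered on GF/B, washed with ice-cold 50 mM Tris pH 7.4, scintillation counted. Affinities estimated from these two concentrations; N=2.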

For data set [8] the following is noted: cited from earlier work. The source holds these as a separate data set.
For a further data set, the system named is DAT. The settings on record: cited from earlier work.
For the next data set, the system named is NET. The settings on record: cited from earlier work.
The conditions of data set [9]: α-PVP confirmed as only stimulant responsible for intoxication; cited from earlier work.
[10] abbreviates: full dose-response competition binding.

Molecules are shown by their SMILES. Values joined by “and” are separate entries in the source; they are usually repeats but may differ in a detail not shown here. Equal entries are not always repeated. Where two headings read alike, the source gives them in different places. A value given as a limit tells only on which side of the number the result lay.

As for `CNC(C)C(=O)c1ccc(Br)cc1` (stereo not shown) [4-bromomethcathinone, reference compound], the “Affinity at M1Rs (initial experiments)” value at human M1R [1] was “nil affinity”.

Regarding `CCCCC(C(=O)c1ccc2c(c1)OCO2)N1CCCC1` (stereo not drawn) [MDPHP, 3,4-methylenedioxy-α-pyrrolidinohexiophenone], the “Estimated pKi at M1R” value at human M1R [2] is reported as 5.44. The inhibition constant (Ki) on human M1R [2] (read-out: Estimated Ki at M1Rs, estimated from 1 and 10 μM screens) is 3.63 µM.

Regarding `CCCCCC(C(=O)c1ccc2c(c1)OCO2)N1CCCC1` (stereo not drawn) [MDPHPP, 3,4-methylenedioxy-α-pyrrolidinoheptaphenone], the “Estimated pKi at M1R” value at human M1R [2] was 5.22.

Turning to `CC(C(=O)c1ccc2c(c1)OCO2)N1CCCC1` (stereo not drawn) [MDPPP, 3,4-methylenedioxy-α-pyrrolidinopropiophenone], the “Affinity at M1Rs (initial experiments)” value on human M1R [1] is “nil affinity”.

As to `CCCC(C(=O)c1ccc2c(c1)OCO2)N1CCCC1` (stereo not shown) [MDPV, 3,4-methylenedioxypyrovalerone], the “Estimated pKi at M1R” value at human M1R [2] was 5.06. The “Effect on mitochondrial activity and cellular membranes” value in data set [3] is “not observed”.

As to `O=C1CCCN1CC#CCN1CCCC1` [oxotremorine, reference compound], on human M1Rs, the “EC80, IP1 production” value came out at 0.5 µM. At human M2R [4] (concentration used in antagonist tests), the “EC80, β-arrestin recruitment” value amounted to 10 µM. This molecule also gave a concentration giving a half-maximal response (EC50) on human M2R [5] of 0.0288 µM. For the same molecule, the “EC80, decrease of forskolin-stimulated cAMP production” value at human M2R [5] (10 μM forskolin) is 0.13 µM.

Turning to `CCC(C(=O)c1ccccc1)N1CCCC1` (stereo not drawn) [α-PBP, α-pyrrolidinobutiophenone], the “Displacement of radioligand at M2Rs at highest concentration” value on human M2R [6] is on record as “less than 50%”. Moreover, the Ki on human M2R [6] (interpolated) is 40 µM. Moreover, on human M1R [2] (setting [10]), the “Displacement of radioligand at M1Rs at highest concentration” value is recorded as “less than 50%”. For the same molecule, the “Displacement of 1 nM [3H]scopolamine from each of the MR subtypes” value in [7] was under 5%.

Consider `CCCCC(C(=O)c1ccccc1)N1CCCC1` (stereo not drawn) [α-PHP, α-pyrrolidinohexiophenone], for which, at human M1Rs (EC80 oxotremorine (500 nM)), the “pKb, inhibition of M1R-IP1 production caused by oxotremorine” value stood at 5.86 ± 0.35. For the same molecule, the “Functional activity at M1R-inositol phosphate signaling pathway” value at human M1Rs (maximal effect lower than basal signaling) is “inverse agonist activity”. For the same molecule, the Kb at human M1Rs (read-out: Kb, inhibition of M1R-IP1 production caused by oxotremorine, EC80 oxotremorine (500 nM)) was 1.4 µM and 1.38 µM; on human M2R [5] (read-out: Kb, inhibition of M2R stimulation by oxotremorine (cAMP)), 0.12 µM. At human M2R [6] (ratio of Ki values), the “Fold increase in M2R affinity compared to α-PPP” value was determined as 302 fold. Also, the Ki on human M2R [6] was 0.251 µM; at human M1R [2] (read-out: Ki at M1Rs, full dose-response competition binding), 1.6 µM. Further, the “Blood concentration, fatal cases” value in data set [8] (fatal cases, as high as) was at most 2860 nM. In data set [8] (male admitted to hospital after inhaling only α-PHP), the “Blood concentration, non-fatal case” value is 1280 nM. Also, in [8] (patient admitted to hospital after taking α-PHP), the “Serum concentration, non-fatal case” value is 710 nM. The “Fold increase in M1R affinity from α-PPP” value at human M1R [2] (ratio of Ki values) came to 121 fold. Also, the “Fold higher affinity at DAT than α-PPP” value in the data set on DAT is on record as 81 fold. In addition, in the data set on NET, the “Fold higher affinity at NET than α-PPP” value is given as 6 fold. Also, the “pKb, inhibition of oxotremorine-stimulated β-arrestin recruitment” value at human M2R [4] (EC80 oxotremorine (10 μM)) was found to be 6.30 ± 0.12. In addition, on human M2R [4] (relative to basal signaling), the “Functional activity at M2R-β-arrestin recruitment” value is reported as “inverse agonist”. The “pKb, inhibition of M2R stimulation by oxotremorine (cAMP)” value on human M2R [5] is on record as 6.92 ±0.03. For the same molecule, on human M2R [5] (maximal effect above forskolin alone), the “Functional activity at M2R-cAMP signaling pathway” value was “inverse agonist”.

`CC(C(=O)c1ccccc1)N1CCCC1` (stereo not drawn) [α-PPP, α-pyrrolidinopropiophenone]: the “Affinity at M1Rs (initial experiments)” value on human M1R [1] is given as “nil affinity”. In addition, the “Displacement of radioligand at M2Rs at highest concentration” value at human M2R [6] is given as “less than 50%”. Besides, the “Displacement of radioligand at M1Rs at highest concentration” value at human M1R [2] (setting [10]) was “less than 50%”. Further, in data set [7], the “Displacement of 1 nM [3H]scopolamine from each of the MR subtypes” value is listed as under 5%.

Turning to `CCCCCCC(C(=O)c1ccccc1)N1CCCC1` (stereo not drawn) [α-PV9, α-pyrrolidinooctanophenone, reference compound], the “Effect on mitochondrial activity and cellular membranes” value in data set [3] was “potently decreased mitochondrial activity and severely damaged cellular membranes”.

With `CCCC(C(=O)c1ccccc1)N1CCCC1` (stereo not drawn) [α-PVP, α-pyrrolidinopentiophenone], on human M2R [6] (ratio of Ki values), the “Fold increase in M2R affinity compared to α-PBP” value is given as 49 fold and the “Fold increase in M2R affinity compared to α-PPP” value was found to be 89 fold. The Ki on human M2R [6] was 0.824 µM. In addition, in [8] (non-fatal cases, as high as), the “Serum concentration, non-fatal cases” value is at most 2600 nM. The “Concentration, postmortem cases” value in data set [8] (postmortem cases, as high as) is at most 86000 nM. Besides, the “Patients presenting with tachycardia” value in data set [9] is given as 80%.

Broadly, the Ki is the dissociation constant of the complex between target and ligand, obtained from inhibition or displacement. As a reminder, the EC50 is the midpoint of the concentration-response curve. The low end stands for greater potency, the high end for weaker potency.
